Test results published in ChEMBL document CHEMBL4406921, “Discovery of Axelopran (TD-1211): A Peripherally Restricted μ-Opioid Receptor Antagonist” (ACS Med Chem Lett, 2019).
pKi: −log10 of the molar value.

How the values were obtained:
Mu-type opioid receptor [1] = biological target: T1, Mu-type opioid receptor (Homo sapiens, UniProt P35372); experiment: Displacement of [3H]-DPN from recombinant human mu opioid receptor expressed in CHO-K1 cell membranes by radioligand binding assay
Procedure, shortened: (§1)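 Membranes from CHO-K1 cells stably transfected with human recombinant μ or δ receptor, or guinea pig κ receptor; competition with [3H]-DPN radioligand; affinity reported as pKi.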

[2] = biological target: Delta-type opioid receptor (Homo sapiens, UniProt P41143); experiment: Displacement of [3H]-DPN from recombinant human delta opioid receptor expressed in CHO-K1 cell membranes by radioligand binding assay; procedure, shortened: as §1
Mu-type opioid receptor [3] = biological target: T1, Mu-type opioid receptor; experiment: Antagonist activity at human recombinant mu opioid receptor expressed in CHO-K1 cell membranes assessed as intrinsic activity at 10 pM to 20 uM incubated for 30 mins in presence of Eu-GTP by DELFIA GTP binding assay relative to DAMGO
[4] = Half life in rat liver microsomes at 3 uM; format: ADME, Microsome
[5] = Half life in dog liver microsomes at 3 uM; format: ADME, Canis lupus familiaris, Microsome
[6] = Half life in human liver microsomes at 3 uM; format: ADME, Microsome
[7] = biological target: Kappa-type opioid receptor (Cavia porcellus, UniProt P41144); experiment: Displacement of [3H]-DPN from guinea pig kappa opioid receptor expressed in CHO-K1 cell membranes by radioligand binding assay; procedure, shortened: as §1
[8] = Permeability coefficient, Kp in human Caco2 cells; format: ADME, cell-based; conditions: Caco-2, read-out: Kp
[9] = Cmax in Sprague-Dawley rat at 5 mg/kg, po administered via gavage; format: ADME, organism-based; design: dose 5 mg/kg, route oral; conditions: in vivo
[10] = AUC(0 to t) in Sprague-Dawley rat at 5 mg/kg, po administered via gavage; format: ADME, organism-based; conditions: in vivo
[11] = Half life in Sprague-Dawley rat at 5 mg/kg, po administered via gavage; format: ADME, organism-based; conditions: in vivo
[12] = Oral bioavailability in Sprague-Dawley rat at 5 mg/kg administered via gavage; format: ADME, organism-based; conditions: in vivo
Mus musculus [13] = experiment: Inhibition of morphine-induced delays in intestinal transit in po dosed ICR mouse administered via gavage pretreated with compound and 30 mins later injected with morphine followed 5 mins later by ingestion of test meal and measured after 60 mins; format: functional; conditions: for ED50: read-out: ID50 (the source's name)
Procedure, shortened: (§2)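 Mice dosed orally; reversal of morphine-induced delay in intestinal transit, delay in gastric emptying, or hot plate antinociception measured; dose-dependent responses fitted to give ID50 in mg/kg.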

Mus musculus [14] = experiment: Inhibition of morphine-induced delays in gastric emptying in po dosed ICR mouse administered via gavage pretreated with compound and 30 mins later injected with morphine followed 5 mins later by ingestion of test meal and measured after 60 mins; format: functional; conditions: for ED50: read-out: ID50 (the source's name); procedure, shortened: as §2
Mus musculus [15] = experiment: Inhibition of morphine-induced antinociceptive activity in po dosed ICR mouse administered via gavage pretreated with compound and 30 mins later injected with morphine and measured after 30 mins by hot plate test; format: functional; conditions: for ED50: read-out: ID50 (the source's name); procedure, shortened: as §2
Mus musculus [16] = species on record: Mus musculus; experiment: Peripheral selectivity index, ratio of ID50 for inhibition of morphine-induced antinociceptive activity in ICR mouse to ID50 for inhibition of morphine-induced delays in intestinal transit in ICR mouse; format: functional
Procedure, shortened: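 Mice were dosed orally with antagonist at several doses and challenged with morphine. ID50 values were taken from dose-dependent reversal of morphine-induced hot plate antinociception (CNS) and of morphine-induced delay in intestinal transit (peripheral). The index is the hot plate ID50 divided by the intestinal transit ID50.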

Mus musculus [17] = species on record: Mus musculus; experiment: Peripheral selectivity index, ratio of ID50 for inhibition of morphine-induced delays in gastric emptying in ICR mouse to ID50 for inhibition of morphine-induced delays in intestinal transit in ICR mouse; format: functional

T1 sequence (P35372 whole entry): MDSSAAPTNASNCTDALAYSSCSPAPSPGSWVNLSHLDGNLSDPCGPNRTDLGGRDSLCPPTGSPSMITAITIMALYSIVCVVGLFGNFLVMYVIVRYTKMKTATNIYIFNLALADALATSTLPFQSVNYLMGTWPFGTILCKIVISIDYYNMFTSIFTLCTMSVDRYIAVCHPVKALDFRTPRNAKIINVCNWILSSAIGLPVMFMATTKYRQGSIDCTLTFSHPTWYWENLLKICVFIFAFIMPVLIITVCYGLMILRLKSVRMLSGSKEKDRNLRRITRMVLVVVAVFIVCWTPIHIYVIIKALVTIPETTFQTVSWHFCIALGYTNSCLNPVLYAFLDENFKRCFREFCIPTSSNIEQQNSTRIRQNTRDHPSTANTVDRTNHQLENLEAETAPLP
Delta-type opioid receptor, sequence (P41143 whole entry): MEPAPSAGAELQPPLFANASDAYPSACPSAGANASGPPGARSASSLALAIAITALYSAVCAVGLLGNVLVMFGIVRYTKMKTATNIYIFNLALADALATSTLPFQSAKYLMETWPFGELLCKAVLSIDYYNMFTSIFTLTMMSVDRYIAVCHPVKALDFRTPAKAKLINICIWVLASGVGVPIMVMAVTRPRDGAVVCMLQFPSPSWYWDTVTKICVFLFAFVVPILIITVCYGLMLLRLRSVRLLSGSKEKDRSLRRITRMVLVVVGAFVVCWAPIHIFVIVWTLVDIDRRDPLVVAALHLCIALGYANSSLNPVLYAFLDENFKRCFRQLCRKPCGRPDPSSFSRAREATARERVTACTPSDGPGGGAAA
Kappa-type opioid receptor, sequence (P41144 whole entry): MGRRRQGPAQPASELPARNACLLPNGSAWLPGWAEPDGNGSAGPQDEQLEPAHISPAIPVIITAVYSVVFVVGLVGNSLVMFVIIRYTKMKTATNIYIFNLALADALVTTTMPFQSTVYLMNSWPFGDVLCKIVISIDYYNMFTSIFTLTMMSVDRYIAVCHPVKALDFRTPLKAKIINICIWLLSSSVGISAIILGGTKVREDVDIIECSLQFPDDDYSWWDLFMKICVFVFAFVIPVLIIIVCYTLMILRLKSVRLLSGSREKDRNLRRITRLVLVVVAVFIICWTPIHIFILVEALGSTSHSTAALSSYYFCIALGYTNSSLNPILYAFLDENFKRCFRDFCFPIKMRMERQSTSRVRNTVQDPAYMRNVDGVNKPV

| Compound | pKi (Mu-type opioid receptor [1]) | pKi [2] | Intrinsic activity (Mu-type opioid receptor [3]) [%] | half-life at 3 µM [4] [h] | half-life at 3 µM [5] [h] | half-life at 3 µM [6] [h] | pKi [7] | Papp [8] [×10⁻⁶ cm/s] | Cmax [9] [ng/mL] | AUC(0-t) [10] [ng·h/mL] | half-life [11] [h] | bioavailability [12] [%] | inhibition (Mus musculus [13]) | ED50 (Mus musculus [13]) [mg/kg] | inhibition (Mus musculus [14]) | ED50 (Mus musculus [14]) [mg/kg] | inhibition (Mus musculus [15]) | ED50 (Mus musculus [15]) [mg/kg] | Selectivity Index (Mus musculus [16]) | Selectivity Index (Mus musculus [17]) |
| --- | --- | --- | --- | --- | --- | --- | --- | --- | --- | --- | --- | --- | --- | --- | --- | --- | --- | --- | --- | --- |
| CCC(CC)CN(CCCCCCN1[C@@H]2CC[C@H]1C[C@@H](c1cccc(C(N)=O)c1)C2)C(=O)CO | 9.00 | 7.60 | -2 | 0.433 | 0.15 | 0.15 | – | – | – | – | – | – | – | – | – | – | – | – | – | – |
| CCC(CC)CN(CCCCCN1[C@@H]2CC[C@H]1C[C@@H](c1cccc(C(N)=O)c1)C2)C(=O)CO | 9.20 | 7.70 | 1 | 0.467 | 0.317 | 0.2 | – | – | – | – | – | – | – | – | – | – | – | – | – | – |
| NC(=O)c1cccc([C@H]2C[C@H]3CC[C@@H](C2)N3CCN(CC2CCCCC2)C(=O)c2ccco2)c1 | 10.00 | 8.90 | 1 | 0.167 | 0.0333 | 0.283 | 10.00 | – | – | – | – | – | – | – | – | – | – | – | – | – |
| NC(=O)c1cccc([C@H]2C[C@H]3CC[C@@H](C2)N3CCN(CC2CCCCC2)C(=O)Cc2nnn[nH]2)c1 | 9.40 | 8.50 | 0 | 1.5 | 1.5 | 1.5 | 8.80 | < 1 | – | – | – | – | – | – | – | – | – | – | – | – |
| CCC(CC)CN(CCCCN1[C@@H]2CC[C@H]1C[C@@H](c1cccc(C(N)=O)c1)C2)C(=O)CO | 9.20 | 7.70 | -1 | 1.5 | 1.5 | 0.35 | – | – | – | – | – | – | – | – | – | – | – | – | – | – |
| CS(=O)(=O)N(CCN1[C@@H]2CC[C@H]1C[C@@H](c1cccc(C(N)=O)c1)C2)CC1CCCCC1 | 9.60 | 8.10 | 1 | 0.217 | 0.0333 | 0.317 | 9.10 | – | – | – | – | – | – | – | – | – | – | – | – | – |
| NC(=O)c1cccc([C@H]2C[C@H]3CC[C@@H](C2)N3CCN(CC2CCC2)C(=O)CO)c1 | 8.80 | 7.50 | 13 | 1.5 | 1.5 | 1.5 | 9.20 | 14 | – | – | – | – | – | – | – | – | – | – | – | – |
| NC(=O)c1cccc([C@H]2C[C@H]3CC[C@@H](C2)N3CCN(CC2CCCCC2)C(=O)CO)c1 | 10.00 | 8.40 | -3 | 1.28 | 0.3 | 1.32 | 9.90 | 40 | 290 | 430 | 1.3 | 61 | Dose-dependent effect | 0.1 | Dose-dependent effect | 0.046 | Dose-dependent effect | 4.2 | 42 | 91 |
| NC(=O)c1cccc([C@H]2C[C@H]3CC[C@@H](C2)N3CCN(CCc2ccccc2)C(=O)CO)c1 | – | 7.70 | – | 0.567 | 1.02 | 1.5 | – | 16 | – | – | – | – | – | – | – | – | – | – | – | – |
| NC(=O)c1cccc([C@H]2C[C@H]3CC[C@@H](C2)N3CCN(CC2CCCC2)C(=O)CO)c1 | 9.60 | 7.80 | 4 | 1.5 | 0.233 | 1.5 | 9.50 | 12 | – | – | – | – | – | – | – | – | – | – | – | – |
| COC(=O)N(CCN1[C@@H]2CC[C@H]1C[C@@H](c1cccc(C(N)=O)c1)C2)CC1CCCCC1 | 9.90 | 8.60 | 7 | 0.0333 | 0.0333 | 0.117 | 9.70 | – | – | – | – | – | – | – | – | – | – | – | – | – |
| O=C1CC[C@@]2(O)[C@H]3Cc4ccc(O)c5c4[C@@]2(CCN3CC2CC2)[C@H]1O5 [NALTREXONE] | – | – | – | – | – | – | – | 84 | – | – | – | – | – | 0.6 | – | 0.5 | – | 0.82 | – | – |
| C[C@H]1CN(C[C@H](Cc2ccccc2)C(=O)O)CC[C@@]1(C)c1cccc(O)c1 | 9.50 | 7.80 | -8 | > 1.5 | > 1.5 | > 1.5 | 7.60 | 5 | 710 | 1200 | 3.7 | 53 | – | 0.064 | – | 0.027 | – | 1.1 | 17 | 41 |
| NC(=O)c1cccc([C@H]2C[C@H]3CC[C@@H](C2)N3CCN(Cc2ccccc2)C(=O)CO)c1 | – | 8.30 | -3 | 1.42 | 1.5 | 1.5 | 9.70 | 21 | – | – | – | – | – | – | – | – | – | – | – | – |
| CC(=O)N(CCN1[C@@H]2CC[C@H]1C[C@@H](c1cccc(C(N)=O)c1)C2)CC1CCCCC1 | 10.00 | 8.80 | -1 | 1.23 | 0.267 | 1.05 | 9.90 | – | – | – | – | – | – | – | – | – | – | – | – | – |
| CCCCCCN(CCN1[C@@H]2CC[C@H]1C[C@@H](c1cccc(C(N)=O)c1)C2)C(=O)CO | 9.10 | 7.20 | -9 | 1.18 | 0.183 | 1.5 | 8.50 | 45 | – | – | – | – | – | – | – | – | – | – | – | – |
| CCC(CC)CN(CCN1[C@@H]2CC[C@H]1C[C@@H](c1cccc(C(N)=O)c1)C2)C(=O)CO | 9.80 | 7.90 | 9 | 1.5 | 1.25 | 1.5 | 9.90 | 32 | – | – | – | – | – | – | – | – | – | – | – | – |
| C[C@H]1CN(CCCc2ccccc2)CC[C@@]1(C)c1cccc(O)c1 | 10.00 | 8.90 | -21 | 0.1 | – | – | 9.10 | – | – | – | – | – | – | – | – | – | – | – | – | – |
| CCC(CC)CN(CCCN1[C@@H]2CC[C@H]1C[C@@H](c1cccc(C(N)=O)c1)C2)C(=O)CO | – | 8.50 | 3 | 1.48 | 1.5 | 1.5 | 9.70 | 20 | – | – | – | – | – | – | – | – | – | – | – | – |
| CC(C)(C)C(=O)N(CCN1[C@@H]2CC[C@H]1C[C@@H](c1cccc(C(N)=O)c1)C2)CC1CCCCC1 | 9.90 | 8.70 | 3 | 0.2 | 0.0333 | 0.15 | 9.80 | – | – | – | – | – | – | – | – | – | – | – | – | – |
| CN(C)S(=O)(=O)N(CCN1[C@@H]2CC[C@H]1C[C@@H](c1cccc(C(N)=O)c1)C2)CC1CCCCC1 | 9.70 | 8.70 | 0 | 0.133 | 0.0833 | 0.15 | 9.70 | – | – | – | – | – | – | – | – | – | – | – | – | – |
| CC(C)NC(=O)N(CCN1[C@@H]2CC[C@H]1C[C@@H](c1cccc(C(N)=O)c1)C2)CC1CCCCC1 | 9.70 | 8.90 | 21 | 0.333 | 0.233 | – | 9.80 | 36 | – | – | – | – | – | – | – | – | – | – | – | – |
| CS(=O)(=O)CC(=O)N(CCN1[C@@H]2CC[C@H]1C[C@@H](c1cccc(C(N)=O)c1)C2)CC1CCCCC1 | 10.00 | 8.90 | 0 | 0.833 | 0.467 | 1.5 | 10.00 | 18 | 880 | 1300 | 1 | 60 | Dose-dependent effect | 0.49 | Dose-dependent effect | 0.33 | Dose-dependent effect | 24 | 49 | 73 |
| NC(=O)c1cccc([C@H]2C[C@H]3CC[C@@H](C2)N3CCN(CC2CCOCC2)C(=O)CO)c1 | 7.90 | 6.70 | 0 | 1.5 | 1.5 | 1.5 | 8.20 | < 1 | – | – | – | – | – | – | – | – | – | – | – | – |
| C[C@H]1CN(CCC(=O)O)CC[C@@]1(C)c1cccc(O)c1 | 6.20 | 5.50 | 4 | > 1.5 | – | – | – | < 1 | – | – | – | – | – | – | – | – | – | – | – | – |
